Reference: ChEMBL document CHEMBL1138743, “Discovery of novel heteroarylazoles that are metabotropic glutamate subtype 5 receptor antagonists with anxiolytic activity” (J Med Chem, 2004)

Columns and labels:
[1] = target: Metabotropic glutamate receptor 5 (Rattus norvegicus, UniProt P31424); assay: Displacement of [3H]3-methoxy-5-(pyridin-2-ylethynyl)pyridine from glutamate 5 receptor of rat cortical membranes; format: cell membranes, Membrane
Outline: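 Native mGlu5 in rat cortical membranes; displacement of bound [3H]-3-methoxy-5-(pyridin-2-ylethynyl)pyridine by test compound. Ki given as geometric mean with lower and upper limits and number of replicates.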

[2] = target: Metabotropic glutamate receptor 5 (Homo sapiens, UniProt P41594); assay: Inhibitory concentration towards human glutamate receptor 5 in calcium flux assay; format: functional
Outline: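 Ltk cells stably expressing human recombinant mGlu5; glutamate as agonist. Cytosolic Ca2+ changes read by fura-2 fluorescence in an automated format. IC50 given as geometric mean with limits and replicate number.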

[3] = Maximum concentration in rat when administered at 10 mg/kg perorally; format: ADME, organism-based; design: dose 10 mg/kg, route oral; conditions: in vivo, po
Outline: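 Sprague-Dawley rats dosed 10 mg/kg po (n = 3/group); maximum plasma concentration recorded.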

[4] = Bioavailability in rat; format: ADME, organism-based; conditions: in vivo
Outline: (§1)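 Sprague-Dawley rats given 2 mg/kg iv (n = 2/group) and 10 mg/kg po (n = 3/group). Clearance, volume of distribution, half-life and oral bioavailability derived from plasma concentration profiles.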

[5] = Volume of distribution in rat; format: ADME, organism-based; conditions: in vivo; outline: as §1
[6] = Plasma clearance in rat; format: ADME, organism-based; conditions: read-out: Clp; outline: as §1
[7] = Half life in rat; format: ADME; conditions: in vivo; outline: as §1
[8] = test system: Rattus norvegicus; assay: In vivo receptor occupancy was determined in rats administered intraperitoneally after 1 hr; format: functional; conditions: ip
[9] = Plasma level after 1 hr following 3 mg/kg dose administered intraperitoneally; format: ADME, organism-based; design: dose 3 mg/kg, route intraperitoneal; conditions: rat, ip, read-out: Plasma Level
Outline: (§2)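 Rats given 3 mg/kg ip; plasma and brain concentrations measured at 1 h after dosing.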

[10] = test system: Rattus norvegicus; assay: In vivo receptor occupancy was determined in rats administered perorally after 2 hr; format: functional; conditions: po
Outline: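 Sprague-Dawley rats dosed orally (n = 5–7/group); tail-vein radioligand given at Tmax, 2 h post-dose. Animals killed 1 min later and brain-bound tracer quantified. Occupancy ED50 from dose–response.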

[11] = Brain level after 1 hr following 3 mg/kg dose administered intraperitoneally; format: ADME, organism-based; design: dose 3 mg/kg, route intraperitoneal; conditions: rat, ip; outline: as §2
[12] = Brain level after 1 hr following 10 mg/kg dose administered intraperitoneally; format: ADME, organism-based; design: dose 10 mg/kg, route intraperitoneal; conditions: rat, ip
Outline: (§3)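 Rats given 10 mg/kg ip; plasma and brain concentrations measured at 1 h after dosing.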

[13] = test system: Rattus norvegicus; assay: Blockage of fear-conditioning in rats determined in the fear-potentiated startle (FPS) model of anxiety administered perorally after 1 hr; format: functional; conditions: po
Outline: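 Fear-potentiated startle in Wistar rats (n = 8/group), acute oral dosing, tested 1 h after administration. Startle amplitude compared in dark versus light; ED50 for blocking fear expression.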

[14] = test system: Rattus norvegicus; assay: In vivo receptor occupancy was determined in rats administered perorally after 30 min; format: functional; conditions: po, 0.5 h
[15] = Plasma level after 1 hr following 10 mg/kg dose administered intraperitoneally; format: ADME, organism-based; design: dose 10 mg/kg, route intraperitoneal; conditions: rat, ip, read-out: Plasma Level; outline: as §3

Sequence of Metabotropic glutamate receptor 5 (Rattus norvegicus, UniProt P31424) (P31424 whole entry): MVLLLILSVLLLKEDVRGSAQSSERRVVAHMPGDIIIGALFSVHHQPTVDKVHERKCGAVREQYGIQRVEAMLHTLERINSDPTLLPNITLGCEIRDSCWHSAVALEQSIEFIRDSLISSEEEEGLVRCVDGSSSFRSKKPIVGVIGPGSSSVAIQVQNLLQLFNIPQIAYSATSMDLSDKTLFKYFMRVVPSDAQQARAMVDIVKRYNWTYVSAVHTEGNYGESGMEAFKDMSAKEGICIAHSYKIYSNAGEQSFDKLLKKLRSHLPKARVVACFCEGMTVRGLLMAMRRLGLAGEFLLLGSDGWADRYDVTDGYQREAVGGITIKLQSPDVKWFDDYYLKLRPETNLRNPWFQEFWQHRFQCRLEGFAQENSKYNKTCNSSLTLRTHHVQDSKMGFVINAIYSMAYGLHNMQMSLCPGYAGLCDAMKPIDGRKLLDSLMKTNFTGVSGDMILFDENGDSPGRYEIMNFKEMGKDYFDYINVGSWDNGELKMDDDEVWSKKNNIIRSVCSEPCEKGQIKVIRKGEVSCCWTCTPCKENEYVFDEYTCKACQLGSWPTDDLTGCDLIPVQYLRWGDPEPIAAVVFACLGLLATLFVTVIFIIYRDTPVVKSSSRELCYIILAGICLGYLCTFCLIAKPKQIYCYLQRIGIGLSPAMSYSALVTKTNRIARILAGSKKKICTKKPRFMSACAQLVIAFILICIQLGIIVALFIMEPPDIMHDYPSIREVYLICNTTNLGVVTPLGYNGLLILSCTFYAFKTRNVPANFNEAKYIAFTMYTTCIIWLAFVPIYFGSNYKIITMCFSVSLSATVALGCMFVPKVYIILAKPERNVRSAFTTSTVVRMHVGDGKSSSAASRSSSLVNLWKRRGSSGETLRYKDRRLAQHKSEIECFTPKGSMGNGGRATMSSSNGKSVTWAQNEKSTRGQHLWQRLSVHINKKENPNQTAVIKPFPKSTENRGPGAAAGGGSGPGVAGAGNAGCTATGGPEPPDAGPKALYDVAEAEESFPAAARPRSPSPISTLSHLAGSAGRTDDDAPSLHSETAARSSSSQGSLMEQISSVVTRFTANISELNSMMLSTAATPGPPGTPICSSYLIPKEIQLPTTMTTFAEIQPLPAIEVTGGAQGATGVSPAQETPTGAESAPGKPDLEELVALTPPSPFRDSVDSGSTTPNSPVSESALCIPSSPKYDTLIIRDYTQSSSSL
Sequence of Metabotropic glutamate receptor 5 (Homo sapiens, UniProt P41594) (P41594 whole entry): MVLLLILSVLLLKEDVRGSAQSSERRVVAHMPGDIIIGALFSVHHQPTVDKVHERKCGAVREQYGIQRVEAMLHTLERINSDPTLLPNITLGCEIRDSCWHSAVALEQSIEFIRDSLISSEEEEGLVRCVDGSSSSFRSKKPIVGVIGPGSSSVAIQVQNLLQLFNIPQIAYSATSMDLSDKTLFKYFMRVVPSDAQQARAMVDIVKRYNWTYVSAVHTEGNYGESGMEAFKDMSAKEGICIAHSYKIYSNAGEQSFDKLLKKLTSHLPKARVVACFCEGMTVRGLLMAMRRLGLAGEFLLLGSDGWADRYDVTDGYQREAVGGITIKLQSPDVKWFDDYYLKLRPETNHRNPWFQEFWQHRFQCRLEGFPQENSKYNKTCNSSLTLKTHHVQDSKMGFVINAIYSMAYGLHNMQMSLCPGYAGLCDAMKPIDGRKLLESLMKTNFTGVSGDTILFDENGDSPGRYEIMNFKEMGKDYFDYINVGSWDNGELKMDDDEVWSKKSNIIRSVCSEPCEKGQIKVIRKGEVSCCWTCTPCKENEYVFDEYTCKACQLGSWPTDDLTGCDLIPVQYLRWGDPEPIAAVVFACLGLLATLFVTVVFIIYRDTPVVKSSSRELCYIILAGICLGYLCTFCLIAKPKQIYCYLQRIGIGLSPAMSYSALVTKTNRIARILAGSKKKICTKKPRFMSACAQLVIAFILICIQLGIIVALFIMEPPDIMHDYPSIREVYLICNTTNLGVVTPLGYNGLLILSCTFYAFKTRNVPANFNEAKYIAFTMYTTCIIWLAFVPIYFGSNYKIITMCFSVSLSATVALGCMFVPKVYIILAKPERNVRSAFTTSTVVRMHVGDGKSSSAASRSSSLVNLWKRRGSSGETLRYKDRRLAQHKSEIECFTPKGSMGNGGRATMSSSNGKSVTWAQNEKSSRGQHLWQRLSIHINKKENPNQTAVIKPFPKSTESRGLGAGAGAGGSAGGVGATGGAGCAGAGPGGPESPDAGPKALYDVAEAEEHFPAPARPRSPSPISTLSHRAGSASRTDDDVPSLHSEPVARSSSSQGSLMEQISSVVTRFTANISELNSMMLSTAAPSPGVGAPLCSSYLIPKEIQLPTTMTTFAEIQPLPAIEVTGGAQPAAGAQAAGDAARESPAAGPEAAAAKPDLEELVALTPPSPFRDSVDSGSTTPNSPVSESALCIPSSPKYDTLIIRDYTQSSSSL

Structure (SMILES)	Ki [1]	IC50 [2]	Cmax [3]	clearance [6]	further results
N#Cc1cccc(-n2ccc(-c3ccccn3)n2)c1	530 nM	440 nM			
N#Cc1cccc(-c2ccn(-c3ccccn3)n2)c1	> 600 nM	3600 nM			
N#Cc1cccc(-c2cnn(-c3ccccn3)c2)c1	> 630 nM	890 nM			
N#Cc1cccc(-c2cn(-c3ccccn3)nn2)c1	> 630 nM	> 10000 nM			
N#Cc1cccc(-n2cc(-c3ccccn3)nn2)c1	> 600 nM	980 nM			
N#Cc1cccc(-c2cnn(-c3ccccn3)n2)c1	200 nM	210 nM	2700 nM	15.1 mL/min/kg	bioavailability [4]: 13%; Vd [5]: 1 L/kg; half-life [7]: 1.7 h
N#Cc1cccc(-n2ncc(-c3ccccn3)n2)c1	300 nM	80 nM	600 nM	15.7 mL/min/kg	bioavailability [4]: 3%; Vd [5]: 1.1 L/kg; half-life [7]: 2.5 h
N#Cc1cc(F)cc(-n2nnc(-c3ccccn3)n2)c1	10 nM	4 nM	2500 nM	16.9 mL/min/kg	ED50 [8]: 1.3 mg/kg; concentration at 1 h [9]: 2700 nM; bioavailability [4]: 26%; Vd [5]: 1.1 L/kg; ED50 [10]: 3.6 mg/kg; concentration at 1 h [11]: 2400 nM
N#Cc1cccc(-n2cc(-c3ccccn3)cn2)c1	250 nM	140 nM	1200 nM	9.7 mL/min/kg	bioavailability [4]: 3%; Vd [5]: 3.7 L/kg; half-life [7]: 5.5 h
N#Cc1cccc(-c2ncn(-c3ccccn3)n2)c1	> 600 nM	6150 nM			
N#Cc1cccc(-n2cnc(-c3ccccn3)n2)c1	> 600 nM	690 nM			
N#Cc1cccc(-c2ccn(-c3ccccn3)c2)c1	> 600 nM	4620 nM			
N#Cc1cccc(-n2ccc(-c3ccccn3)c2)c1	> 600 nM	190 nM	900 nM	32.5 mL/min/kg	bioavailability [4]: 4%; Vd [5]: 3.6 L/kg; half-life [7]: 1.7 h
N#Cc1cccc(-c2nc(-c3ccccn3)no2)c1	490 nM				
N#Cc1cccc(-c2cn(-c3ccccn3)cn2)c1	> 600 nM	> 10000 nM			
N#Cc1cccc(-n2cnc(-c3ccccn3)c2)c1	> 600 nM	1150 nM			
N#Cc1cccc(-n2nnc(-c3ccccn3)n2)c1	190 nM	70 nM	5800 nM	32.9 mL/min/kg	ED50 [8]: 3 mg/kg; concentration at 1 h [12]: 15300 nM; ED50 [13]: 5.4 mg/kg; ED50 [14]: 3 mg/kg; concentration at 1 h [15]: 10500 nM
N#Cc1cccc(-c2nnn(-c3ccccn3)n2)c1	450 nM	270 nM			
